According to ChEMBL document CHEMBL4270666, “Development of Dihydrodibenzooxepine Peroxisome Proliferator-Activated Receptor (PPAR) Gamma Ligands of a Novel Binding Mode as Anticancer Agents: Effective Mimicry of Chiral Structures by Olefinic E/ Z-Isomers” (J Med Chem, 2018):
Calls of active or inactive are those of the source. The calls are words filed in the database; no cut-off is given here.

Experiments:
[1] = molecular target: T1, Peroxisome proliferator-activated receptor gamma (Homo sapiens, UniProt P37231); experiment: Transactivation of GAL4-fused human PPARgamma transfected in HEK293BENA cells after 24 hrs by steady glo-luciferase reporter gene assay; format: cell-based
T1 sequence (P37231 whole entry): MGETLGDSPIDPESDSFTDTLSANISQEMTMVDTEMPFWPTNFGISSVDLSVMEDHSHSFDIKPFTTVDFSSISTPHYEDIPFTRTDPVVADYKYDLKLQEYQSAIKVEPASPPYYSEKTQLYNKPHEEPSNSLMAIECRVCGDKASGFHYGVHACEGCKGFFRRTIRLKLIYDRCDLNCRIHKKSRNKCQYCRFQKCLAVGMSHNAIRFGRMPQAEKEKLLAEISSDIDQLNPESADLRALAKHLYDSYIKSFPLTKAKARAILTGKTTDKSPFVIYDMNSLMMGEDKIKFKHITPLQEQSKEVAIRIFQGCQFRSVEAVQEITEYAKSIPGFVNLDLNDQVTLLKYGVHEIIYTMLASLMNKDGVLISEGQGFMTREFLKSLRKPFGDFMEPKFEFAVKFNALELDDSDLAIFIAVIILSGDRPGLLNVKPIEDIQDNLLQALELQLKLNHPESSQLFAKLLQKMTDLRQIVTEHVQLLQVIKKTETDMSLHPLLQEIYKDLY

[2] = Inhibition of cologenic growth of human DRO cells at 1 nM after 2 weeks by soft agar assay relative to control; format: functional; settings: 336 h
[3] = molecular target: T1, Peroxisome proliferator-activated receptor gamma; experiment: Transactivation of PPARgamma (unknown origin) transfected in human DRO cells after 24 hrs by dual luciferase reporter gene assay; format: cell-based
Mus musculus = organism: Mus musculus; experiment: Antidiabetic activity in db/db diabetic mouse model assessed as reduction in blood glucose levels relative to vehicle-treated control; format: functional; set-up: scale not given: the % may be the effect or the level left
[4] = molecular target: T2, Peroxisome proliferator-activated receptor gamma (Homo sapiens) (UniProt P37231); experiment: Transactivation of PPARgamma in human MKN45 cells assessed as decrease in vimentin gene expression at 10 to 100 nM after 72 hrs by quantitative PCR analysis; format: cell-based
T2 sequence (whole entry): T1 sequence (P37231 whole entry)
In short: (§1)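 MKN45 cells treated with compound for 72 h (N = 3 per concentration); cells washed in cold PBS, total RNA isolated, transcript levels measured by quantitative PCR and corrected to GAPDH; fold-induction expressed relative to control/baseline.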

[5] = molecular target: T2, Peroxisome proliferator-activated receptor gamma (Homo sapiens); experiment: Transactivation of PPARgamma in human MKN45 cells assessed as increase in angptl4 gene expression at 10 to 100 nM after 72 hrs by quantitative PCR analysis; format: cell-based; in short: as §1
[6] = molecular target: T2, Peroxisome proliferator-activated receptor gamma (Homo sapiens); experiment: Agonist activity at PPARgamma in human MKN45 cells assessed as cell differentiation at 30 nM after 5 days by Hoechst 33342 staining-based assay relative to control
In short: (§2)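 MKN45 cells grown in RPMI1640 with 10% FBS, penicillin/streptomycin, 37 °C, 5% CO2; seeded 2500 cells/well, exposed to compound (1-1000 nM, N = 3 per concentration) for 5 days. Hoechst 33342 nuclear stain, imaged; nuclear areas above 1,015.58 μm2 counted as aggregated clusters; aggregated-cluster area over total cell area gives aggregation rate, normalized to a reference agonist's maximum; EC50 at half-maximal activity.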

[7] = molecular target: T2, Peroxisome proliferator-activated receptor gamma (Homo sapiens); experiment: Transactivation of PPARgamma in human MKN45 cells assessed as increase in adfp gene expression at 10 to 100 nM after 72 hrs by quantitative PCR analysis; format: cell-based; in short: as §1
[8] = molecular target: T2, Peroxisome proliferator-activated receptor gamma (Homo sapiens); experiment: Agonist activity at PPARgamma in human MKN45 cells assessed as cell differentiation at 100 nM after 5 days by Hoechst 33342 staining-based assay; in short: as §2

Row | Compound | EC50 [1] | also measured
1 | CCc1nc2c(C)cc(C)nc2n1Cc1ccc2c(c1)CCc1ccccc1/C2=C(\C)c1noc(=O)[nH]1 | 177 nM | –
2 | Cc1cc(Oc2ccc3nc(COc4ccc(CC5SC(=O)NC5=O)cc4)n(C)c3c2)cc(C)c1N (configuration not stated) [EFATUTAZONE] | – | inhibition at 0.001 µM [2]: 63%; EC50 [3]: 1 nM
3 | CCCc1nc2c(C(=O)NCCO)cccc2n1Cc1ccc2c(c1)COc1ccccc1/C2=C(\C)c1noc(=O)[nH]1 | 57 nM | –
4 | CCCc1nc(-c2ccccc2)cn1Cc1ccc2c(c1)COc1ccccc1/C2=C(\C)c1noc(=O)[nH]1 | 151 nM | –
5 | CCCc1nc2c(CO)cccc2n1Cc1ccc2c(c1)COc1ccccc1/C2=C(\C)c1noc(=O)[nH]1 | 33 nM | –
6 | O=S(=O)(Nc1cc(Cl)c(Oc2cnc3ccccc3c2)c(Cl)c1)c1ccc(Cl)cc1Cl [INT131] | – | Activity (Mus musculus): 60%
7 | CCCc1nc2c(C)cccc2n1Cc1ccc2c(c1)COc1ccccc1/C2=C(\C)c1noc(=O)[nH]1 | – | Activity [4]: Active; Activity [5]: Active; Activity [6]: 94%; Activity [7]: Active; Activity [8]: Active
8 | CCCc1nc(-c2ccncc2)cn1Cc1ccc2c(c1)COc1ccccc1/C2=C(\C)c1noc(=O)[nH]1 | 593 nM | –

The remaining compounds from weak to strong by EC50 [1], led by results:

Row | EC50 [1] | Compound | also measured
9 | 166 nM | CCCc1nc2c(NS(C)(=O)=O)cccc2n1Cc1ccc2c(c1)COc1ccccc1/C2=C(\C)c1noc(=O)[nH]1 | –
10 | 163 nM | CCCCCS(=O)(=O)NC(=O)c1ccc2nc(C)n(Cc3ccc(Cl)cc3Cl)c2c1 [ATX08-001] | –
11 | 84 nM | CCc1nc2c(C)cc(C)nc2n1Cc1ccc2c(c1)COc1ccccc1/C2=C(\C)c1noc(=O)[nH]1 | –
12 | 2.7 nM | CCCc1nc2ccccc2n1Cc1ccc2c(c1)COc1ccccc1/C2=C(\C)c1noc(=O)[nH]1 | –
